# High-throughput results (PubChem)
# PvdQ acylase: P. aeruginosa PvdQ acylase inhibition. inhibition, % at 10 µM. purified PvdQ acylase, fluorescence plate reader. 340,000 tested, 0.063% active. AID 488965; in the data active means inhibition above about 30%, passing the limit was not always enough; inconclusive means no clear call, values can overlap the other calls
# N-glyco inh: blocks N-linked glycosylation in D54 reporter cells; reporter increase, % at 12.5 µM; D54 ERlucT glycosylation luciferase reporter, 24 h; percent of 100 nM tunicamycin response; 360,000 tested, 0.23% active;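 active means mean luciferase reporter signal, scaled so untreated is 0 and the glycosylation-blocking control 100, at or above a set limit in every replicate; inconclusive means mean reaches the limit but not every replicate does; inactive means mean below the limit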;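 further: luciferase carries N-glycosylation sites so blocking glycosylation raises the light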
# HSF1 activator: increases HSF-1 driven luciferase reporter signal; NIH3T3-HGL HSF-1 luciferase reporter, MG132, 8 h; 100% = twice DMSO control signal; activation, % at 9 µM; 300,000 tested, 1.7% active; AID 504408;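 active means mean replicate activation of at least 50% with a set share of replicates each reaching 50%; inconclusive means only one of those two conditions met; inactive means mean below 50% and too few replicates reaching it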
# T cruzi repl: blocks replication of Trypanosoma cruzi | T. cruzi beta-gal in NIH3T3, luminescence, 90 h | inhibition, % (no concentration beside the values) | 300,000 tested, 1.4% active | AID 1885;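 active means mean inhibition across valid replicates above about 55%, limit read from the data; inconclusive means mean below that limit but half or more replicates reach it; inactive means mean below it, under half of replicates reach it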;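 further: signal also drops with host cell toxicity which is not excluded here; higher percent means less beta-gal luminescence so fewer parasites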
#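 Read-out: Parasite load inhibition, % | Test system: Mouse NIH/3T3 fibroblasts infected with β-gal-expressing T. cruzi Tulahuen C4 | Amount: 5,000 cells/well | Medium: DMEM, 2% fetal bovine serum | Signal: GalScreen β-gal luminescence, detergent lysis, 60 min | Timing: 3 h attach, ≥90 h co-culture | Also added: Tulahuen C4 trypomastigotes, 5000/well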
# PfHsp90 yeast 2: inhibits growth of yeast expressing Plasmodium falciparum Hsp90. S. cerevisiae expressing PfHsp90, BacTiter-Glo ATP, 48 h; yeast lacking PDR1 and PDR3 efflux regulators. inhibition, % at 9.4 µM. 310,000 tested, 0.32% active. AID 504621;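 active means every replicate shows inhibition above about 80%, whatever the replicate mean, limit read from the data; inconclusive means mean inhibition reaches the set limit but some replicate falls short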
# CaV13 FRET inh: Disruptors of the CACNA1D IQ motif to Ca2+-dependent inactivation inhibitor domain association, primary screening, Förster resonance energy transfer in intact living …. HEK cells, CFP/YFP FRET ICDI-IQ, plate reader, 10 min; percent FRET-ratio fall versus neutral wells. inhibition, % at 12.3 µM. 340,000 tested, 0.098% active. AID 743397;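 active means mean replicate inhibition of at least 30% and at least 1% of replicates passing that level; inconclusive means only one of the two criteria is met; inactive means neither criterion is met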
# Hits are given with their value; – = inactive; ? = inconclusive; · = not tested or not shown. Most compounds without a hit are left out; they make up all but 3% or so of the library.
SMILES,PvdQ acylase,N-glyco inh,HSF1 activator,T cruzi repl,PfHsp90 yeast 2,CaV13 FRET inh
Cc1ccc2nc(-c3ccc(SCC(=O)Nc4nnc(C)s4)nc3)[nH]c2c1,–,102,·,–,–,–
O=C(C1=C[C@H](c2ccc(Br)cc2)C[C@H](OCCCCO)O1)N1CCN(Cc2ccccc2)CC1,–,–,–,56,–,–
Cc1ccc(CN2CCSc3ccc(C(=O)NC4CCN(Cc5ccccc5)CC4)cc32)cc1,–,–,–,57,–,–
CCOC(=O)C1=C(Cc2ccc(Cl)cc2)C(=O)c2ccccc2C1=O,–,–,·,·,105,·
O=C(Nc1ccc(F)cc1)N[C@H]1CC[C@H](CCNS(=O)(=O)c2cccc(Cl)c2)O[C@@H]1CO,·,·,·,·,·,–
O=C1NC(=O)c2c(Br)c(Br)c(Br)c(Br)c21,–,–,·,·,–,–
Cc1occc1C(=O)Nc1ccccc1NC(=O)c1ccoc1C,–,–,–,–,–,–
CCN(CC)CCN(C(=O)CCS(=O)(=O)c1ccccc1)c1nc2cc3c(cc2s1)OCO3,–,–,–,60,–,–
O=C1OC(/C=C/c2ccccc2)=NC/1=C/C=C/c1ccccc1,–,–,112,–,–,–
O=C(NCc1ccccc1)[C@H]1CCCN1C(=O)[C@H]1CCCN1C(=O)C1CCCCC1,·,·,·,·,·,–
CCN(CC)S(=O)(=O)c1ccc(N2CCOCC2)c(NC(=O)c2ccc(F)cc2)c1,–,–,–,–,–,–
COc1ccc(C(=O)Nc2ccccc2[N+](=O)[O-])cc1S(=O)(=O)N1CCOCC1,–,–,131,–,–,·
Oc1[nH]c2ccc(Br)cc2c1N=Nc1ccc(C(F)(F)F)cn1,–,–,–,75,–,–
COc1ccccc1CNc1ccc([N+](=O)[O-])cc1C,–,–,55,–,–,–
CS(=O)(=O)c1ccc(S(=O)(=O)NCC2CCN(C(=O)C(=O)c3cc4ccccc4o3)CC2)cc1,·,·,·,·,·,–
CN(C)c1ccc(CC(=O)c2nc3ccccc3s2)cc1,–,–,56,–,–,–
C=CC[C@]12C[C@@]3(O[C@H](c4ccccn4)N=C3C[C@H](c3ccc(OC)cc3)[C@H]1C)N(C1CCN(Cc3ccccc3)CC1)C2=O,·,·,·,·,·,–
NC(c1csc(NC(=O)c2cccc(OC(F)(F)F)c2)n1)c1ccccc1Cl (centres undefined),·,–,·,·,·,–
O=C(NCc1ccco1)c1cc(-c2ccccc2)nc2ccccc12,–,–,–,–,–,–
Cc1ccc(S(=O)(=O)N(C)c2cccc3c2S(=O)(=O)N([C@H](C)c2ccccc2)C[C@@H](COCc2ccccc2)O3)cc1,·,·,·,·,·,–
CC(=O)N1C[C@@H](CN2C(=O)CCC2=O)[C@@H]2C[C@H]1c1ccccc1N2C,·,·,·,·,·,–
Cc1ccc(/C=C2\SC(=S)N(CCC(=O)NNS(=O)(=O)c3ccc(C)cc3)C2=O)cc1,–,–,64.1,–,–,–
Cc1cccc(NC(=O)Nc2cc(C)on2)c1,38.7,–,–,–,–,–
CC1(C(=O)Nc2ccc3ccccc3c2)CCC(=O)N1C1CC1 (centres undefined),·,–,·,·,·,–
COc1ccc(CCNc2oc(COc3ccc(Br)cc3)nc2C#N)cc1OC,–,–,56,–,–,–
SMILES,PvdQ acylase,N-glyco inh,HSF1 activator,T cruzi repl,PfHsp90 yeast 2,CaV13 FRET inh
COc1ccc(C(=O)N2CCCC(c3nc(-c4cccs4)no3)C2)cc1OC (centres undefined),–,–,–,–,–,–
Cc1ccc2nc(-c3ccc(SCC(=O)Nc4nc(C)cs4)nc3)[nH]c2c1,–,–,?,–,–,–
COc1ccc2sc(N(CCCN(C)C)C(=O)c3ccc(S(=O)(=O)N4CCCc5ccccc54)cc3)nc2c1,–,–,–,61.8,·,–
Cc1cc(SCC(=O)N(C)C2CCCCC2)nc2ccccc12,–,–,·,·,–,–
O=C(NCc1cccc(F)c1)Nc1nnc([C@H]2C[C@H](O)[C@@H](CO)O2)s1,·,–,·,·,·,–
OCCC1CN(Cc2c(O)ccc3ccccc23)CCN1CCc1ccccc1 (centres undefined),–,–,216,–,–,–
O=C(c1ccc2oc(CCCc3ccccc3)nc2c1)N1CCCC1,–,–,86.8,–,–,–
CC1=C(C(=O)N(C)C)CC(CC(=O)NCCc2ccccn2)C(=O)N1CCCN1CCCC1=O (centres undefined),·,–,·,·,·,–
CCCOc1ccc(NC(=O)c2c(-c3ccccc3)noc2C)cc1,–,–,–,–,–,36.1
COc1cc(/C=N/NC(=S)NC2CC3CCC2C3)ccc1O (centres undefined),–,–,57,–,–,–
C[C@H]1CN([C@@H](C)CO)C(=O)c2cc(Br)cnc2O[C@@H]1CN(C)S(=O)(=O)c1ccccc1,·,–,·,·,·,–
CCN(CC)c1ccc(N=Cc2ccc(N(CC)CC)cc2O)cc1,–,–,–,74,·,–
COc1ccc(Cl)cc1C(Nc1cccnc1)c1ccc2cccnc2c1O (centres undefined),–,–,–,71.9,104.4,–
COc1ccc(C(=O)NCC2CCN(C(=O)C(=O)c3cccs3)CC2)cc1,·,·,·,·,·,–
Cc1occc1C(=O)Nc1cccc2ccccc12,–,–,73,–,–,–
Clc1c(CSc2nc3ccccc3o2)nc2sccn12,–,–,102.9,–,–,–
C=CC[C@]12C[C@@]3(O[C@H](C4CCCCC4)N=C3C[C@H](c3ccc(OC)cc3)[C@H]1C)N(Cc1ccncc1)C2=O,·,·,·,·,·,–
O=C(NCc1ccccc1)c1c(Cl)nc(Cl)c(Cl)c1Cl,–,?,65,–,–,–
COc1ccc(S(=O)(=O)NCc2cccnc2)cc1NC(=O)c1ccccc1C,–,–,·,·,–,–
O=C1/C(=C/c2cccnc2)CC/C1=C\c1cccnc1,–,–,–,–,–,–
O=C(NCCN1CCOCC1)c1ccc2c(c1)N(Cc1ccccc1)C(=O)CS2,–,–,–,–,–,–
CCOc1cc(C(=O)Nc2ccc(F)cc2)cc(Br)c1OC,–,–,–,–,–,–
CCc1c(C#N)c(SCCC(=O)Nc2cccc(OC)c2)nc2c1C(=O)CC(C)(C)C2,–,–,–,–,–,–
COc1cc2nc(N(CCCN(C)C)C(=O)c3ccc(S(=O)(=O)N4CCc5ccccc54)cc3)sc2cc1OC,–,–,–,54.5,–,–
C=CCOc1ccccc1C(=O)/C=C1/C(=O)Nc2ccccc21,–,32,113,–,–,–
